# According to PubChem BioAssay:
# Unmarked numbers belong to inactive results. Records with an inconclusive call do not appear. The source made the active and inactive calls.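 How the source made its calls, unless noted: active means viability increase at or above a cutoff of the median across tested compounds plus 3 SD (cut at about 8.5% in these data, passing the limit was not always enough); inconclusive means some gains above the cutoff, reason not given; inactive means the rest.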
# Tests used:
# [1] = OD615 S. cerevisiae growth inhibition, permissive medium, pilot counter-assay, permissive growth control for S. cerevisiae lifespan shortening project (AID 705;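 active means growth inhibition above 25% in both replicates, a cutoff set 3 SD above the mean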); settings: OD615, 24 h, at 10 µM, active compounds read high
# Summary of the method: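 Material: engineered DeaD yeast; compound dosing: one dose 10 µM, DMSO 0.25% final; measure: yeast growth inhibition indicated by reduced 24 h OD615; detection: OD615 turbidity read; incubation: cells pre-grown 4 h, then 24 h compound exposure, 30 °C humidified; medium: permissive synthetic complete medium with raffinose and galactose carbon sources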
# [2] = Restrictive medium S. cerevisiae growth inhibition, OD615, pilot screen of yeast lifespan reduction project, restrictive growth control (AID 706;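 active means growth inhibition above a set limit, 3 SD over mean compound inhibition, in both replicates, cut at about 43% in these data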;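 further: modified DeaD lifespan yeast strain shifted to restrictive glucose medium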); settings: OD615, 48 h, at 10 µM, active compounds read high
# Summary of the method: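 material = engineered S. cerevisiae DeaD strain | medium = glucose-based CSMM-D restrictive medium | times = 4 h pre-incubation, 48 h exposure at 30 °C | technique = OD615 absorbance reading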
# [3] = viability gain of MRP-1-high H69AR cells under doxorubicin, pilot screen, MRP-1 activator project, CellTiter-Glo, duplicate (AID 807); settings: H69AR viability with doxorubicin, CellTiter-Glo luminescence; at 10 µM; active compounds read high;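 further: compound pretreatment 18-22 h then 72 h combined with doxorubicin; 0% = doxorubicin alone and 100% = vehicle without doxorubicin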
# [4] = growth suppression of beta-catenin knockout HCT116, pilot screen, human colon tumor cells (AID 823;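 active means cell viability at or below a set limit in both duplicate runs, the limit being the all-compound median minus 4 SD, cut at about 23% in these data, passing the limit was not always enough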;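 further: 0% = wells killed by 20 µM Hyamine and 100% = untreated DMSO cell wells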); settings: CellTiter-Glo, 60 h, at 10 µM, active compounds read low
# [5] = growth suppression of PTEN-deleted HCT116, pilot screen, cell-based, HCT116 clonal line, CellTiter-Glo (AID 824;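 active means viability at or below 27.92% in each of two runs, the all-compound median minus 4 SD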;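 further: 0% = 20 µM Hyamine control and 100% = vehicle cell control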); settings: 60 h, at 10 µM, active compounds read low
# [6] = inhibitors of the yeast RAM network, pilot screen, dse1pr::URA3 reporter, 5-FOA selection (AID 869;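 active means inhibition over a set limit, the all-compound mean plus 3 SD, in both replicate runs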;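 further: 0% = DMSO wells with no growth and 100% = 10 µM 1-NA-PP1 with full growth; RAM network block rescues cells from 5-FOA so hits raise OD615 growth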); settings: S. cerevisiae dse1pr::URA3 5-FOA growth, OD615, 2 d; at 10 µM; active compounds read high; strain carries analog-sensitive mutant Cbk1 kinase
# [7] = RAM signaling pathway blockade in yeast – S. cerevisiae, Pdr1DBD-CYC8 efflux-inhibited sensitized strain, primary screen (AID 1298;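 active means RAM network inhibition above 8.4% in each of two replicates, 3 SD over the compound average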;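 further: 0% = DMSO untreated cells without growth and 100% = 10 µM 1-NA-PP1 full growth; higher means more yeast growth rescued from 5-FOA killing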); settings: S. cerevisiae cbk1-as DSE1-URA3 strain, 5-FOA growth OD615, 2 d; at 50 µM; active compounds read high
SMILES,growth inhibition [1] [%],growth inhibition [2],viability increase [3] [%],viability [4] [%],viability [5] [%],inhibition [6] [%],RAM network inhibition [7] [%]
COc1ccccc1NC(=O)C1=C(C)NC(=O)NC1c1ccccc1F (centres undefined),-7.88,-13.5%,-0.75,99.2,107,1.82,2.41
COc1ccc(CN2CCCCC2C(=O)Nc2ccc(OC)c(OC)c2)cc1OC (centres undefined),-10.9,-12.6%,-1.88,95.8,93.3,0.01,0.21
COc1ccc(CC(=O)N2CCN=C2SC)cc1,3.24,-0.34%,1.06,99.3,103,1.54,0.48
O=C(CCCc1ccccc1)NCc1cn2ccsc2n1,-8.33,6.95%,0.97,103,105,1.31,5.11
Cc1ccc(C2/C(=C(/O)c3ccc(Br)cc3)C(=O)C(=O)N2Cc2ccco2)o1 (centres undefined),-16.2,7.88%,-6.07,55,65,0.82,-1.74
Cn1cccc1Cc1nnc(SCC(=O)NC2CCCC2)n1-c1ccc(F)cc1,1.76,6.74%,-2.12,104,96.7,0.675,3.25
CCC(Sc1nc2ccccc2[nH]1)C(=O)Nc1cc(C)on1 (centres undefined),-13,-17.9%,1.02,100,101,1.1,-0.37
O=C(C1CC(c2ccc(F)cc2)=NO1)N1CCN(c2ccccc2)CC1 (centres undefined),1.07,-3.47%,-0.13,99.1,95.6,1.23,3.67
CCOCCCNC(=O)c1cc2c(-c3ccc(Cl)cc3)nn(C)c2s1,7.49,11%,-6.53,62.2,56.8,2.62,1.34
Cc1csc2nc(CNC(=O)CCC(=O)O)cn12,-8.41,-2.59%,-0.98,101,99.5,1.4,2.71
Cc1ccc(-c2nn(C)c(=O)c3ccccc23)cc1S(=O)(=O)N1CCCC1,-1.23,-6.2%,-5.14,49.8,61,0.01,2.78
COc1ccccc1-c1nnc(NC(=O)C(C)SC2=NCCS2)s1 (centres undefined),5.92,48.7% (active),-4.43,83.4,91.2,-0.115,6.22
Cc1occc1C(=O)NC(C)CCc1ccccc1 (centres undefined),-7.82,2.38%,-0.95,91.8,94.1,3.1,0.62
COc1ccc(C2N3CC4(C)CN2CC(C)(C3)C4O)cc1 (centres undefined),-17.7,-6.65%,0.42,106,97.2,1.22,-0.16
COCCOC(=O)C1=C(C)NC(=O)NC1C1CC=CCC1 (centres undefined),-6.74,-6.73%,0.63,91.5,101,1.45,5.08
COc1ccc(-n2c(Cn3c(=O)sc4ccccc43)nnc2SCC(=O)N2CCOCC2)cc1,-0.33,7.95%,0.3,102,97,0.235,1.66
N#CC1=C2C=CC=CN2CC1=O,-23.9,-15.7%,-2.42,91.2,93.1,1.7,2.23
COc1ccc(C2C(C#N)=C(N)N3C(=C2C#N)Sc2ccccc23)cc1 (centres undefined),-1.28,-4.12%,-0.06,98.9,102,1.09,8.82
Cc1ccc2c(c1)c1cccc3c1n2CCN3CCC(N)=O,4.29,6.53%,1.41,87.4,87.2,3.32,9.34

SMILES,growth inhibition [1] [%],growth inhibition [2],viability increase [3] [%],viability [4] [%],viability [5] [%],inhibition [6] [%],RAM network inhibition [7] [%]
COc1ccc(S(=O)(=O)N2CCC(C(=O)N3CCc4ccccc4C3)CC2)cc1OC,1.07,1.26%,-2.24,89.4,87.6,-0.455,5.37
COc1ccc(C(=O)C(OC(=O)CNC(=O)c2ccco2)c2ccccc2)cc1 (centres undefined),-11.8,3.51%,-3.65,100,102,1.49,2.66
COc1ccc(N(CC(=O)Nc2nccs2)S(=O)(=O)c2c(C)nn(C)c2C)cc1,-18.2,-6.82%,-3.77,93,87.5,3,3.8
COc1ccc2[nH]c(C)c(CCN3C(=O)C4C5C=CC(C5)C4C3=O)c2c1 (centres undefined),-3.19,5.9%,-2.43,106,94.9,0.285,4.02
O=c1c(/C=N/O)c(Nc2ccccc2)nc2ccccn12,-10.8,10.2%,-6.27,93.8,76.5,0.56,4.18
Cc1ccc(C(=O)N2CCN(C3CCCCC3)CC2)s1,-3.88,-0.76%,-1.15,102,97.7,1.48,1.05
CCC(C#CCN1CCOCC1)(CC)OCCC#N,-6.57,-3.89%,-0.51,97,95.9,1.35,0.88
Cc1sc2nc(SCC(=O)NCc3ccco3)[nH]c(=O)c2c1C,-4,-4.97%,-3.92,106,101,2.67,5.12
CCn1c2c(c3cc(Cl)ccc31)CCCC2=O,-8.81,-10.1%,-0.32,96,97.8,0.915,4.07
Cc1cc2cc(CNC(=O)Cc3cccs3)ccc2n1C,-14.6,3.17%,-4.96,74.9,69,3.38,8.91
O=C(NC1CCCCC1)N1CCCCCC1,1.12,-18%,-0.52,96.6,97.5,0.64,3.56
Cc1nn(C)c(C)c1S(=O)(=O)N(CC(=O)Nc1ccc2c(c1)OCO2)c1ccc(C(C)C)cc1,-19.5,-7.85%,-2.38,102,99.4,2.36,2.62
O=C(COc1ccccc1)N1CCN(S(=O)(=O)c2cccs2)CC1,-4.47,-11%,-0.82,94,85.3,0.6,7.83
O=C(Cn1cc2c(n1)CCCCC2)N1CCCCC1,-4.8,-5.9%,-0.82,98.5,92.4,1.23,-2.24
O=c1cc(CO)oc(C(Nc2ccccn2)c2ccccc2F)c1O (centres undefined),-10.6,-4.86%,-5.64,106,93.3,0.95,2.91
O=C(CCSc1ccccc1)Nc1nnc(-c2ccccc2)o1,-0.38,3.81%,-3.73,98.9,103,0.27,2.5
CCOC(=O)c1cc2c(=O)n3ccccc3nc2n(CCOC)c1=NC(=O)C(C)(C)C,-6.44,-18.2%,-3.78,93.6,96.9,-0.545,5.12
CN1C[N+]([O-])=C(c2ccccc2)C1(C)C,-1.95,-8.32%,-2.64,98.7,91.2,0.69,1.81
